According to ChEMBL document CHEMBL4014343 (J Med Chem, 2017):
Activity calls are given as the source filed them. The calls are words filed in the database; no cut-off is given here.

How the values were obtained:
SW-620 = test: Growth inhibition of human SW620 cells incubated for 48 hrs by sulforhodamine B assay; type: functional, cell-based
Method in brief: (§1)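 NCI-60 panel growth inhibition, run by the U.S. National Cancer Institute; GI50 values are means of two test series.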

[1] = target: T1, Insulin-like growth factor 1 receptor (Homo sapiens, UniProt P08069); test: Inhibition of recombinant human N-terminal GST/His6-tagged IGF1R (M954 to C1367 residues) expressed in sf9 cells assessed as residual activity at 1 uM using Poly(Glu,Tyr)4:1 as substrate by filter binding assay relative to control
T1 sequence (P08069 31-736 limits assumed): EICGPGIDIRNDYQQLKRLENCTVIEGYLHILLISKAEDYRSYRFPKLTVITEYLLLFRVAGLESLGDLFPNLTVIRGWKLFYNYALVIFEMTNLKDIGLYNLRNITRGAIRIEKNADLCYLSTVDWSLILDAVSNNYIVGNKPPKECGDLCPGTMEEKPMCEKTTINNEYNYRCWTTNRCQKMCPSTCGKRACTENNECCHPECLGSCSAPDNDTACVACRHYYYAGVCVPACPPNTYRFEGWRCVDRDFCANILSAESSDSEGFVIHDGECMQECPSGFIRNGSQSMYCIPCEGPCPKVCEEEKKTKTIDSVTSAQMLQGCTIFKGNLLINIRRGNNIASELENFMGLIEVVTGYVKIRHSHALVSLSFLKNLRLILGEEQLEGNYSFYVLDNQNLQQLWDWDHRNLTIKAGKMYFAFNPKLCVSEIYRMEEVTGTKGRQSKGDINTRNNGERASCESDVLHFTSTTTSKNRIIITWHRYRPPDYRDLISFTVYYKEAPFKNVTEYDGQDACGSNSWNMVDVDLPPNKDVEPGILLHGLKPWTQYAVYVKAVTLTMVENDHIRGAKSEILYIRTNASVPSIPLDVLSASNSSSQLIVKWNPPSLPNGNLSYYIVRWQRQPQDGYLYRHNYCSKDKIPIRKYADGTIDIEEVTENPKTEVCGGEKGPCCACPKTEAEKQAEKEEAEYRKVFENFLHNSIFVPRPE
T1 sequence (P08069 741-1367 limits assumed): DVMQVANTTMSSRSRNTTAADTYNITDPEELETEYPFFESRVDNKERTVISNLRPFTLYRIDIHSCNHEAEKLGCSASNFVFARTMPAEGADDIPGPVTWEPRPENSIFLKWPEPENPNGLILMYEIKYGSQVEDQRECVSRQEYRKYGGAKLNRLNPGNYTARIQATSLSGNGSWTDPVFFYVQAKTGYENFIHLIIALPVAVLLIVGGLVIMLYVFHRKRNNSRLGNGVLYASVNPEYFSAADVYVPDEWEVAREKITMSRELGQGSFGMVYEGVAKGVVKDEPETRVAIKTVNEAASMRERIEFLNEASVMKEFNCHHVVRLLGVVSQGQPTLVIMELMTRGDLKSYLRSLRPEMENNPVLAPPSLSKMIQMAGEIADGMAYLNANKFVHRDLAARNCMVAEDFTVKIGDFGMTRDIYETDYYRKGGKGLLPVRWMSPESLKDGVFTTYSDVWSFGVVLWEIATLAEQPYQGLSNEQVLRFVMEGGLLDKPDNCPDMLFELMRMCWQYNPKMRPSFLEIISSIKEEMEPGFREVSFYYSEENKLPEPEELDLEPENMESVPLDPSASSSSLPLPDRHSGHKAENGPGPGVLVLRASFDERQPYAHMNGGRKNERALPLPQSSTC
Method in brief: (§2)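 Single-point profiling at 1 μM in a 22-kinase panel, performed externally by ProQinase; activity read as residual percent of control.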

[2] = target: T1, Insulin-like growth factor 1 receptor; test: Inhibition of IGF1R in human MCF7 cells assessed as reduction in Akt phosphorylation at Ser473 residue after 24 hrs by immunoblot analysis; type: cell-based
Method in brief: (§3)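 Cells in their medium with 10% FBS exposed to rising concentrations for 24 h; whole-cell lysates immunoblotted for p-Akt (S473) and total Akt; PI3K inhibitor at 10 μM as positive control.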

[3] = target: Glycogen synthase kinase-3 beta (Homo sapiens, UniProt P49841); test: Inhibition of human N-terminal GST/His6-tagged GSK3beta (M1 to T420 residues) expressed in baculovirus infected sf9 cells at 1 uM using RBER-IRStide as substrate by filter binding assay; method in brief: as §2
Chain of Glycogen synthase kinase-3 beta (P49841 whole entry, looked up, the tested form may be a part): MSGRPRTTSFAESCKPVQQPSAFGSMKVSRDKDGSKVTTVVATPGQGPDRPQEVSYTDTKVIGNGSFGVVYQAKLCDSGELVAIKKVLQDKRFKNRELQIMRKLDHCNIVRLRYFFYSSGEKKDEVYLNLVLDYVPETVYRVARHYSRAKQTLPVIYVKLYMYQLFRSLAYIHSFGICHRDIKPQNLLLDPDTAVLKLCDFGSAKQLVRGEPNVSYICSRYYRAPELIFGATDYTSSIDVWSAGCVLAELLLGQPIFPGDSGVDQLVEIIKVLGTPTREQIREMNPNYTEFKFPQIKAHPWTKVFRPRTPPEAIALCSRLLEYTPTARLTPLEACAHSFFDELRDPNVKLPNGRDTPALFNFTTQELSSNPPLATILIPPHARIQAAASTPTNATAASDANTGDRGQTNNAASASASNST

TK-10 = test: Growth inhibition of human TK10 cells incubated for 48 hrs by sulforhodamine B assay; type: functional, cell-based; method in brief: as §1
HCT-116 = test: Growth inhibition of human HCT116 cells incubated for 48 hrs by sulforhodamine B assay; type: functional, cell-based
786-0 = test: Growth inhibition of human 786-0 cells incubated for 48 hrs by sulforhodamine B assay; type: functional, cell-based
[4] = target: Serine/threonine-protein kinase Chk2 (Homo sapiens) (UniProt O96017); test: Inhibition of CHK2 (unknown origin) at 1 uM; method in brief: as §2
Chain of Serine/threonine-protein kinase Chk2 (Homo sapiens) (O96017 whole entry, the tested form may be a part): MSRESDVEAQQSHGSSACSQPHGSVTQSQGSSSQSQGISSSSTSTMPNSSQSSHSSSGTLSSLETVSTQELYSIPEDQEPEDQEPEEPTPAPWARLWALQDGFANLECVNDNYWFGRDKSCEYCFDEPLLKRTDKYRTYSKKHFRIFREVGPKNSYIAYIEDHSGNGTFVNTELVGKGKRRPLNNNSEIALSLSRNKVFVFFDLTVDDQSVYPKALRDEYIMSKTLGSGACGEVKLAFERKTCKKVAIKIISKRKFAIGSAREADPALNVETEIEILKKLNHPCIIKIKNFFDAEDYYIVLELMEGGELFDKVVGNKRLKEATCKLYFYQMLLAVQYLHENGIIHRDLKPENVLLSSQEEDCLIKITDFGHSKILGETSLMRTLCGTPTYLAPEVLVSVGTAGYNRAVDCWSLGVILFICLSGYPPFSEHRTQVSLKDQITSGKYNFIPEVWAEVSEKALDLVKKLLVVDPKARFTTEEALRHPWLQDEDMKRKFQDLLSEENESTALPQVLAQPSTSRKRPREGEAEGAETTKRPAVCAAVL

[5] = target: T2, Aurora kinase A (Homo sapiens) (UniProt O14965); test: Inhibition of human N-terminal GST/His6-tagged Aurora A (M1 to S403 residues) expressed in baculovirus infected sf9 cells at 1 uM using tetra(LRRLSLG) as substrate by filter binding assay; method in brief: as §2
T2 sequence (whole entry): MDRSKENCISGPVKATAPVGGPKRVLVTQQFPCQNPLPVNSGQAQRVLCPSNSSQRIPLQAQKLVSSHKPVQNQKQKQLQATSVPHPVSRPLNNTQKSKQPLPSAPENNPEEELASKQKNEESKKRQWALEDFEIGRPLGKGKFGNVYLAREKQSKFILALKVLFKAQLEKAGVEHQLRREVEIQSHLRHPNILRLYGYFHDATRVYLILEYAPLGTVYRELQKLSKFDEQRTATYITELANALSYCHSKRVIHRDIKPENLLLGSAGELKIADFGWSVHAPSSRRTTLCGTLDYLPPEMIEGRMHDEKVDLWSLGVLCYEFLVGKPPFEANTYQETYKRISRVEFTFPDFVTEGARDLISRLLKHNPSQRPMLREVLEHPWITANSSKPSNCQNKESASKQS

SK-MEL-2 = test: Growth inhibition of human SK-MEL-2 cells incubated for 48 hrs by sulforhodamine B assay; type: functional, cell-based
OVCAR-8 = test: Growth inhibition of human OVCAR8 cells incubated for 48 hrs by sulforhodamine B assay; type: functional, cell-based
MOLT-4 = test: Growth inhibition of human MOLT4 cells incubated for 48 hrs by sulforhodamine B assay; type: functional, cell-based
MCF7 = test: Cell cycle arrest in human MCF7 cells assessed as accumulation at G2/M phase up to 1 uM after 24 to 48 hrs by propidium iodide staining based FACS analysis; type: functional
Method in brief: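 MCF7 cells grown 24 h in DMEM with 10% FBS and 1% PS, then exposed to 1 μM for 24 and 48 h. Pellets fixed in 70% ethanol for at least 24 h, washed twice in ice-cold PBS, treated with RNase A (50 μg/mL, 1 h, 37 °C), stained with PI (50 μg/mL, 5 min), and DNA content read by FACS.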

COLO 205 = test: Growth inhibition of human COLO205 cells incubated for 48 hrs by sulforhodamine B assay; type: functional, cell-based
[6] = target: T1, Insulin-like growth factor 1 receptor; test: Inhibition of IGF1R in human MDA-MB-231 cells assessed as reduction in Akt phosphorylation at Ser473 residue after 24 hrs by immunoblot analysis; type: cell-based; method in brief: as §3
HL-60(TB) = test: Growth inhibition of human HL-60(TB) cells incubated for 48 hrs by sulforhodamine B assay; type: functional, cell-based
[7] = target: T1, Insulin-like growth factor 1 receptor; test: Inhibition of IGF1R in human PANC1 cells assessed as reduction in Akt phosphorylation at Ser473 residue after 24 hrs by immunoblot analysis; type: cell-based; method in brief: as §3
ACHN = test: Growth inhibition of human ACHN cells incubated for 48 hrs by sulforhodamine B assay; type: functional, cell-based
OVCAR-3 = test: Growth inhibition of human OVCAR3 cells incubated for 48 hrs by sulforhodamine B assay; type: functional, cell-based
SF-539 = test: Growth inhibition of human SF539 cells incubated for 48 hrs by sulforhodamine B assay; type: functional, cell-based
K562 = test: Growth inhibition of human K562 cells incubated for 48 hrs by sulforhodamine B assay; type: functional, cell-based
SF-268 = test: Growth inhibition of human SF268 cells incubated for 48 hrs by sulforhodamine B assay; type: functional, cell-based
NCI-H322M = test: Growth inhibition of human NCI-H322M cells incubated for 48 hrs by sulforhodamine B assay; type: functional, cell-based
[8] = target: T1, Insulin-like growth factor 1 receptor; test: Inhibition of IGF1R in human HeLa cells assessed as reduction in Akt phosphorylation at Ser473 residue after 24 hrs by immunoblot analysis; type: cell-based; method in brief: as §3
RXF 393 = test: Growth inhibition of human RXF393 cells incubated for 48 hrs by sulforhodamine B assay; type: functional, cell-based
[9] = target: Cyclin-dependent kinase 5/CDK5 activator 1 (Homo sapiens) (UniProt Q00535+Q15078); test: Inhibition of recombinant human N-terminal GST-tagged CDK5 (M1 to P292 residues)/p35NCK (M1 to R307 residues) expressed in baculovirus infected sf9 cells at 1 uM using RB-CTF as substrate by filter binding assay; method in brief: as §2
Chain of Cyclin-dependent kinase 5/CDK5 activator 1 (Homo sapiens) (Q00535 whole entry, the tested form may be a part): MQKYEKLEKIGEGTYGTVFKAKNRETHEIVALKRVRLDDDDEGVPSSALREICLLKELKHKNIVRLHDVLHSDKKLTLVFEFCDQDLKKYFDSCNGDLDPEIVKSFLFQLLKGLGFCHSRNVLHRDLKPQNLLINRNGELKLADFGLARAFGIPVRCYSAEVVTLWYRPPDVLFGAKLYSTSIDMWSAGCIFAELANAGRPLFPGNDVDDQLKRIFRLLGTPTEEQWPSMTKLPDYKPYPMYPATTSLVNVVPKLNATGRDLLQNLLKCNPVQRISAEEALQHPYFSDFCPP
Chain of Cyclin-dependent kinase 5/CDK5 activator 1 (Homo sapiens) (Q15078 99-307 partner limits assumed): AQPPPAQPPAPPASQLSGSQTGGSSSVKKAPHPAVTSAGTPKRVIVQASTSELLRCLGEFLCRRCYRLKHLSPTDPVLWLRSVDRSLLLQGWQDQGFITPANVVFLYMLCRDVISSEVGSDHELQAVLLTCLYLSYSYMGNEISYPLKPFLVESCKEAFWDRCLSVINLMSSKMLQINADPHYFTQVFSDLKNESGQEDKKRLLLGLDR

[10] = target: T3, Aurora kinase C (Homo sapiens) (UniProt Q9UQB9); test: Inhibition of human N-terminal GST-tagged Aurora B (M1 to S27 residues) expressed in sf9 cells at 1 uM using CDC25C-derived peptide as substrate by filter binding assay; method in brief: as §2
T3 sequence (whole entry): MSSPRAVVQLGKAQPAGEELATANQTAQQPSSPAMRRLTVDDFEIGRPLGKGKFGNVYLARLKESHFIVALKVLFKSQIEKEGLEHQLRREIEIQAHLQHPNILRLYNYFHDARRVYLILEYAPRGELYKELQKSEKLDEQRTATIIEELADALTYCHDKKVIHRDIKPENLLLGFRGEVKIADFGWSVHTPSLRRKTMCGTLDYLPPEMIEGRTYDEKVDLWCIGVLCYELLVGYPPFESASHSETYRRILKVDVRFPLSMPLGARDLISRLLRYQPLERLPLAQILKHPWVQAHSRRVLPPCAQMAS

NCI-H226 = test: Growth inhibition of human NCI-H226 cells incubated for 48 hrs by sulforhodamine B assay; type: functional, cell-based

CN1CCN(CCO/N=C2/C(=C3/C(=O)Nc4ccccc43)Nc3ccccc32)CC1
growth inhibition (GI) (SW-620): Active
Activity [1]: 30%
inhibition [2]: Dose-dependent effect
inhibition [3]: inactive
growth inhibition (GI) (TK-10): Active
growth inhibition (GI) (HCT-116): Active
growth inhibition (GI) (786-0): Active
inhibition [4]: inactive
inhibition [5]: inactive
growth inhibition (GI) (SK-MEL-2): Active
growth inhibition (GI) (OVCAR-8): Active
growth inhibition (GI) (MOLT-4): Active
Activity (MCF7): Active
growth inhibition (GI) (COLO 205): Active
inhibition [6]: Dose-dependent effect
growth inhibition (GI) (HL-60(TB)): Active
inhibition [7]: Dose-dependent effect
growth inhibition (GI) (ACHN): Active
growth inhibition (GI) (OVCAR-3): Active
growth inhibition (GI) (SF-539): Active
growth inhibition (GI) (K562): Active
growth inhibition (GI) (SF-268): Active
growth inhibition (GI) (NCI-H322M): Active
inhibition [8]: Dose-dependent effect
growth inhibition (GI) (RXF 393): Active
inhibition [9]: inactive
inhibition [10]: inactive
growth inhibition (GI) (NCI-H226): Active
